# pIC50, pKi: −log10 of the molar value.
# How the values were obtained:
# [1] = target: T1, 3-oxo-5-alpha-steroid 4-dehydrogenase 1 (Homo sapiens, UniProt P18405); test: Inhibition of recombinant steroid 5-alpha-reductase type I expressed in CHO cells; format: cell-based
# T1 sequence (P18405 whole entry): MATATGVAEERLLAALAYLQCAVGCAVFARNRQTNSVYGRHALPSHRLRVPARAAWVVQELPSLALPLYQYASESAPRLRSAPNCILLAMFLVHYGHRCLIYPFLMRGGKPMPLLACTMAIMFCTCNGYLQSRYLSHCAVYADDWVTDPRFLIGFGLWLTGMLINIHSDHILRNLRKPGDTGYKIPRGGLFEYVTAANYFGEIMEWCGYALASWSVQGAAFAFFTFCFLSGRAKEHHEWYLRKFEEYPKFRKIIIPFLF
# [2] = target: T1, 3-oxo-5-alpha-steroid 4-dehydrogenase 1; test: Inhibition of recombinant Steroid 5-alpha-reductase type I expressed in CHO cells; format: cell-based
# [3] = target: T1, 3-oxo-5-alpha-steroid 4-dehydrogenase 1; test: Inhibitory activity against Steroid 5-alpha-reductase type I in human scalp homogenates; format: tissue-based
# In short: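 Native 5αR-1 assayed in total human scalp homogenate with testosterone at micromolar level. 10 nM finasteride was included to suppress the co-active 5αR-2, and the value is reported as IC50.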
# [4] = target: T2, 3-oxo-5-alpha-steroid 4-dehydrogenase 2 (Homo sapiens) (UniProt P31213); test: Inhibitory activity against steroid 5-alpha-reductase type 2 in human prostate homogenates at 10 uM; format: tissue-based; settings: Prostate gland
# T2 sequence (whole entry): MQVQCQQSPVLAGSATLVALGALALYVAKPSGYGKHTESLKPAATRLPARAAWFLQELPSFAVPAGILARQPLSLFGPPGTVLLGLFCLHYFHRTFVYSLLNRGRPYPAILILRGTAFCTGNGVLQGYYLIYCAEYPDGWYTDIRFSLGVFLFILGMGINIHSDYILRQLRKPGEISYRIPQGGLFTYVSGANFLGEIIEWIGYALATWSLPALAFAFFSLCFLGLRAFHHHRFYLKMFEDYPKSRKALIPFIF
# In short: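 Native 5αR-2 assayed in total human prostate homogenate with 50 nM testosterone, a level below the 5αR-1 Km so only type 2 is active. Percent inhibition was measured at 10 µM inhibitor.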
# [5] = target: T1, 3-oxo-5-alpha-steroid 4-dehydrogenase 1; test: Inhibition constant against recombinant Steroid 5-alpha-reductase type I expressed in CHO cells; format: cell-based
# [6] = target: T3, 3-oxo-5-alpha-steroid 4-dehydrogenase 2 (Homo sapiens, UniProt P31213); test: Inhibitory activity against steroid 5-alpha-reductase type 2 in human prostate homogenates; format: tissue-based, Prostate gland
# T3 sequence (P31213 whole entry): T2 sequence (whole entry)
# In short: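 Native 5αR-2 in total human prostate homogenate, with 50 nM testosterone so that only type 2 is active (Km 0.2 µM vs 1.7 µM for type 1). Inhibition measured at 10 µM or as IC50. Finasteride and LY191704 used as selectivity controls.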
# [7] = target: T1, 3-oxo-5-alpha-steroid 4-dehydrogenase 1; test: Inhibitory activity against recombinant Steroid 5-alpha-reductase type I expressed in CHO cells; format: cell-based
compound,measurement,setting,value
Cc1ccc2c(c1)CCC1[C@H](C)C(=O)C=CN21 (some centres not stated),pIC50,[1],6.86
CC1=C2CC(C)c3cc(Cl)ccc3N2CCC1=O (configuration not stated),pIC50,[2],8.07
Cc1ccc2c(c1)CCC1=CC(=O)CCN12,pIC50,[1],6.42
Cc1ccc2c(c1)CCC1CC(=O)C=CN21 (configuration not stated),pIC50,[1],6.75
CN1C(=O)CC[C@@H]2c3ccc(Cl)cc3CC[C@H]21 [BEXLOSTERIDE],pIC50,[3],8.64
same,inhibition,[4],19%
CC1C(=O)C=CN2c3ccc(Cl)cc3CCC12 (configuration not stated),pIC50,[1],6.85
CC1=C2CCc3ccccc3N2CCC1=O,pIC50,[1],6.73
Cc1ccc2c(c1)CCC1C(C)C(=O)C=CN21 (configuration not stated),pIC50,[2],6.51
CC1=C2CCc3cc(Cl)ccc3N2CCC1=O,pIC50,[1],8.12
same,pIC50,[3],7.39
same,inhibition,[4],20%
same,pKi,[5],8.57
Cc1ccc2c(c1)C(C)CC1=CC(=O)CCN12 (configuration not stated),pIC50,[2],7.84
C[C@H]1Cc2cc(Cl)ccc2N2C=CC(=O)CC12 (some centres not stated),pIC50,[1],5.04
CC1=C2CCc3cc(C)ccc3N2CCC1=O,pIC50,[1],7.70
same,pIC50,[3],7.39
same,inhibition,[4],20%
same,pKi,[5],8.24
C[C@@H]1C(=O)C=CN2c3ccccc3CCC12 (some centres not stated),pIC50,[1],5.57
O=C1C=CN2c3ccc(Cl)cc3CCC2C1 (configuration not stated),pIC50,[1],6.34
CC1=C2C(C)Cc3cc(Cl)ccc3N2CCC1=O (configuration not stated),pIC50,[2],7.81
CC1CC2=CC(=O)CCN2c2ccc(Cl)cc21 (configuration not stated),pIC50,[2],7.84
CC(C)(C)NC(=O)[C@H]1CC[C@H]2[C@@H]3CC[C@H]4NC(=O)C=C[C@]4(C)[C@H]3CC[C@]12C [FINASTERIDE],pIC50,[6],8.66
same,pKi,[7],6.44
CC1C(=O)C=CN2c3ccccc3CCC12 (configuration not stated),pIC50,[2],5.37
CC1=C2CC(C)c3cc(C)ccc3N2CCC1=O (configuration not stated),pIC50,[2],7.80
CC1Cc2cc(Cl)ccc2-n2ccc(=O)cc21 (configuration not stated),pIC50,[2],5.73
CC1Cc2cc(Cl)ccc2N2CCC(=O)C=C12 (configuration not stated),pIC50,[1],6.46
Cc1c2n(ccc1=O)-c1ccccc1CC2,pIC50,[2],5.85
C[C@@H]1CC2CC(=O)C=CN2c2ccc(Cl)cc21 (some centres not stated),pIC50,[1],6.73
CC1CC(=O)C=C2CCc3cc(Cl)ccc3N21 (configuration not stated),pIC50,[2],6.69
